ChEMBL document CHEMBL1240487, “Discovery of a potent, selective, and orally bioavailable pyridinyl-pyrimidine phthalazine aurora kinase inhibitor” (J Med Chem, 2010)

How the values were obtained:
[1] = target: T1, Aurora kinase A/Targeting protein for Xklp2 (Homo sapiens, UniProt O14965); test: Inhibition of Aurora A/TPX2 (1-43) by HTRF assay; assay type: protein-complex assay
T1 sequence (O14965 whole entry): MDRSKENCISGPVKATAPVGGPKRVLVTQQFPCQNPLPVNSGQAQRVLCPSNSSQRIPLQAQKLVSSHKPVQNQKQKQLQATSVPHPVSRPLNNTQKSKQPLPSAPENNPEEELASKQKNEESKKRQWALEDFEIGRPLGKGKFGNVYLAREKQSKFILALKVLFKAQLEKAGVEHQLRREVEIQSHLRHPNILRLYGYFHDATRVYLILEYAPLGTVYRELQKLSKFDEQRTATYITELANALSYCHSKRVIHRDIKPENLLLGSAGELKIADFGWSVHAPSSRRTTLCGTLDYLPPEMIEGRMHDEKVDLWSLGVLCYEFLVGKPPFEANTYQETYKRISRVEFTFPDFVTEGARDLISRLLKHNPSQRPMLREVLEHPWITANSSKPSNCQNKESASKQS
T1 sequence (Q9ULW0 whole entry): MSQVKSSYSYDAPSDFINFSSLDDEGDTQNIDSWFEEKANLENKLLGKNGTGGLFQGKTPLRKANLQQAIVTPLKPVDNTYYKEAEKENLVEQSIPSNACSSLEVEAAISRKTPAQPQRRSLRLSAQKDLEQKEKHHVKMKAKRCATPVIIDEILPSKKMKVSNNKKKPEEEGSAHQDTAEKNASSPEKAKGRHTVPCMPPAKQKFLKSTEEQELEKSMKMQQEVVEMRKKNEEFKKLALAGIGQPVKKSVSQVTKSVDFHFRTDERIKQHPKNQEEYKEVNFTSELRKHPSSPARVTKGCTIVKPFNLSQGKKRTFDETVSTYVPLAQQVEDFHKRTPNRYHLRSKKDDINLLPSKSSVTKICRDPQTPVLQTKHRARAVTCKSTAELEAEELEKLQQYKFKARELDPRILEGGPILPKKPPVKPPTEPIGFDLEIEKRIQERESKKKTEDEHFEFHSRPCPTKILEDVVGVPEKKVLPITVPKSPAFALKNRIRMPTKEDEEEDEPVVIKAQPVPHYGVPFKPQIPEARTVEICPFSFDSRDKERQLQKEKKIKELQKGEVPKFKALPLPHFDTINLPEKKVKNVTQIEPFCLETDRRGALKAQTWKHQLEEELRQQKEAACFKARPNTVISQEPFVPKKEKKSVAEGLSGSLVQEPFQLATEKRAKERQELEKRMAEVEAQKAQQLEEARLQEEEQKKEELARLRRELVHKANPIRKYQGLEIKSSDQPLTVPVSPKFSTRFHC
In short: (§1)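 Enzyme inhibition was run with ATP at its Km for each kinase. Values are averages of at least two determinations.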

Aurora kinase B = Aurora kinase B (Homo sapiens, UniProt Q96GD4); test: Inhibition of Aurora B by HTRF assay; in short: as §1
[2] = target: Insulin-like growth factor 1 receptor (Homo sapiens, UniProt P08069); test: Inhibition of IGFR1 by HTRF assay; in short: as §1
[3] = target: Tyrosine-protein kinase JAK2 (Homo sapiens, UniProt O60674); test: Inhibition of Jak2 by HTRF assay; in short: as §1
[4] = target: T2, Tyrosine-protein kinase JAK3 (Homo sapiens, UniProt P52333); test: Inhibition of Jak3 by HTRF assay; in short: as §1
T2 sequence (P52333 whole entry): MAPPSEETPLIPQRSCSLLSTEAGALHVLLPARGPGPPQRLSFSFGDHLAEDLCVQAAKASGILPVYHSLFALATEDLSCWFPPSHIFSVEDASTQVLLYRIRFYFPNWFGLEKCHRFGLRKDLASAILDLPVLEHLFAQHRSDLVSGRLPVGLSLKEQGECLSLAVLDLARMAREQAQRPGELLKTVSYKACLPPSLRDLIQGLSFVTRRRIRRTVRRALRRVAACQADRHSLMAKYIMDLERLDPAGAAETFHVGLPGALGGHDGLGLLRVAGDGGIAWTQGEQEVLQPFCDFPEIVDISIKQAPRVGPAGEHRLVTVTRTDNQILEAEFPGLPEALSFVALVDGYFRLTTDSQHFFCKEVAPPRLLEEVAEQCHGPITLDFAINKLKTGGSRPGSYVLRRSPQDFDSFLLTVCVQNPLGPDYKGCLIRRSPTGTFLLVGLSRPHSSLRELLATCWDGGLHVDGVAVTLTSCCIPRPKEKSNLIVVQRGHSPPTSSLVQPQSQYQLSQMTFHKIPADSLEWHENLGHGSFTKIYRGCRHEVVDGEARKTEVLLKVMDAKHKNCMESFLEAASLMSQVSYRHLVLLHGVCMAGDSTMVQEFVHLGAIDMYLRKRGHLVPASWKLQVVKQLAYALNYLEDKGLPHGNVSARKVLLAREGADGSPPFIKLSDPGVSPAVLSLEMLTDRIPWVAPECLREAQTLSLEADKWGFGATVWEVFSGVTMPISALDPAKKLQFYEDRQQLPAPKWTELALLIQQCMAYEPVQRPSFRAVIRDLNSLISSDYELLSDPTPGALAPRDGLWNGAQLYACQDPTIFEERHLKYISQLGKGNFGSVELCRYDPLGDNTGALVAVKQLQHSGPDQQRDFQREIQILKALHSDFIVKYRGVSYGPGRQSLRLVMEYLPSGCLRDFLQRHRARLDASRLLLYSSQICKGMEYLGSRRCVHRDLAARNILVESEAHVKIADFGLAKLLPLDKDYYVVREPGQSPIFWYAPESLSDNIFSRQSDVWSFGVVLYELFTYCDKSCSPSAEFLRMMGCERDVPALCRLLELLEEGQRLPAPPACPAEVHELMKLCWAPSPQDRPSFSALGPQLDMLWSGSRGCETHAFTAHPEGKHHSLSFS

[5] = target: Mitogen-activated protein kinase 9 (Homo sapiens, UniProt P45984); test: Inhibition of JNK2 by HTRF assay; in short: as §1
[6] = target: Ribosomal protein S6 kinase beta-1 (Homo sapiens, UniProt P23443); test: Inhibition of p70s6k by HTRF assay; in short: as §1
[7] = target: Mitogen-activated protein kinase 3 (Homo sapiens, UniProt P27361); test: Inhibition of Erk1 by HTRF assay; in short: as §1
[8] = target: RAC-alpha serine/threonine-protein kinase (Homo sapiens, UniProt P31749); test: Inhibition of PKBalpha by HTRF assay; in short: as §1
[9] = target: Cyclin-dependent kinase 5 (Homo sapiens, UniProt Q00535); test: Inhibition of CDK5 by HTRF assay; in short: as §1
Chain of Cyclin-dependent kinase 5 (Q00535 whole entry): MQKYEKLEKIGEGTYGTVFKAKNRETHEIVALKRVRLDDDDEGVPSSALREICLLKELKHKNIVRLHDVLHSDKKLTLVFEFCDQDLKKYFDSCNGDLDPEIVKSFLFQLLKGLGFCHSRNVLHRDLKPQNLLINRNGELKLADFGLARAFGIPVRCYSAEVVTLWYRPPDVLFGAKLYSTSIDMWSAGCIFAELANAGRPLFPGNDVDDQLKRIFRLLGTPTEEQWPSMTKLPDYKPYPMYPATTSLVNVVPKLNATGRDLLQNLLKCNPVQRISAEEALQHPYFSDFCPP

Chain of Mitogen-activated protein kinase 3 (P27361 whole entry): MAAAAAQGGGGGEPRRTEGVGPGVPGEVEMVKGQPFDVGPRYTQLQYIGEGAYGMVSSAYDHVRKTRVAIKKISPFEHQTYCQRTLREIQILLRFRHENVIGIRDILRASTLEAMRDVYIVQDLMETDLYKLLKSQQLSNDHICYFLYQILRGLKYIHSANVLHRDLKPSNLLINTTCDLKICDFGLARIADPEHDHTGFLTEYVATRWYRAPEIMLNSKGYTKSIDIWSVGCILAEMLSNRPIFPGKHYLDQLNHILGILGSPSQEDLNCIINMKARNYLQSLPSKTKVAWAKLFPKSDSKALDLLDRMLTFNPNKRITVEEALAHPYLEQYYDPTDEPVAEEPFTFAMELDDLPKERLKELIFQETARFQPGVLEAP
Chain of Tyrosine-protein kinase JAK2 (O60674 whole entry): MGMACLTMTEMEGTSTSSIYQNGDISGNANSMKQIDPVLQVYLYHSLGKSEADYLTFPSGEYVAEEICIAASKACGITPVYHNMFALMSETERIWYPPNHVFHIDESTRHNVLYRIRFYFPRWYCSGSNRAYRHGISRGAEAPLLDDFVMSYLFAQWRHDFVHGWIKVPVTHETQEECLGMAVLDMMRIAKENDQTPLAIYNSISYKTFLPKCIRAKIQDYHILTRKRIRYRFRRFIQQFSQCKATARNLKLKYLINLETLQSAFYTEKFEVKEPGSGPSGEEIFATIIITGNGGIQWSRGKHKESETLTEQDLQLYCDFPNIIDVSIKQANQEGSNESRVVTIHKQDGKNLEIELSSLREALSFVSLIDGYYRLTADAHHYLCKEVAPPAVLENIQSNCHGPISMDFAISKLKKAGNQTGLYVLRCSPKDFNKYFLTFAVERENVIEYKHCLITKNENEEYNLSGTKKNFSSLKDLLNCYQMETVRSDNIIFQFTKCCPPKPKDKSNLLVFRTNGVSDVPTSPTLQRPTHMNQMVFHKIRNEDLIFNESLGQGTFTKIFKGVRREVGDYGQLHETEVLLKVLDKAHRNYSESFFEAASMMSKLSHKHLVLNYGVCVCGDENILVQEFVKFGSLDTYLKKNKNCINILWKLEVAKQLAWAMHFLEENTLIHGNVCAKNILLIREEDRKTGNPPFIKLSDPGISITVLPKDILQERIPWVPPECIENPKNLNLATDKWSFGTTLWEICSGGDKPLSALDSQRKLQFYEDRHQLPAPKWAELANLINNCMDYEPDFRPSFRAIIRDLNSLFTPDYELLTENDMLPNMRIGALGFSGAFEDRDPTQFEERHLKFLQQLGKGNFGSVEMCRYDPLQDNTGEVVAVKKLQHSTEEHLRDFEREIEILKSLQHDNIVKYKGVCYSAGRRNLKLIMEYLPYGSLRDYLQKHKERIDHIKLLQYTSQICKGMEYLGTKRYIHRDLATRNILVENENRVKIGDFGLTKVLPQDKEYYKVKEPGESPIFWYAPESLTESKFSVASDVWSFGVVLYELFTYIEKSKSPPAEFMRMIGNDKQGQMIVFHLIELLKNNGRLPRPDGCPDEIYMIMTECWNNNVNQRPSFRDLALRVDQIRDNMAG
Chain of Aurora kinase B (Q96GD4 whole entry): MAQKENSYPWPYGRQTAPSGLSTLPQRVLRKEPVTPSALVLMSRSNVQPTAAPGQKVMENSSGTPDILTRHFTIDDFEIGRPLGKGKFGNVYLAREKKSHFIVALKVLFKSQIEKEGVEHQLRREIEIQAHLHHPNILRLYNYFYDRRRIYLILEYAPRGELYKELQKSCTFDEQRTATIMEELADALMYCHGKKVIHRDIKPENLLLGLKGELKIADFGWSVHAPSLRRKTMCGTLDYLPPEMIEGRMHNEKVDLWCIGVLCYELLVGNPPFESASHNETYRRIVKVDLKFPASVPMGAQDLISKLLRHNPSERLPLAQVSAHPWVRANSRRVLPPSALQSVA
Chain of Mitogen-activated protein kinase 9 (P45984 whole entry): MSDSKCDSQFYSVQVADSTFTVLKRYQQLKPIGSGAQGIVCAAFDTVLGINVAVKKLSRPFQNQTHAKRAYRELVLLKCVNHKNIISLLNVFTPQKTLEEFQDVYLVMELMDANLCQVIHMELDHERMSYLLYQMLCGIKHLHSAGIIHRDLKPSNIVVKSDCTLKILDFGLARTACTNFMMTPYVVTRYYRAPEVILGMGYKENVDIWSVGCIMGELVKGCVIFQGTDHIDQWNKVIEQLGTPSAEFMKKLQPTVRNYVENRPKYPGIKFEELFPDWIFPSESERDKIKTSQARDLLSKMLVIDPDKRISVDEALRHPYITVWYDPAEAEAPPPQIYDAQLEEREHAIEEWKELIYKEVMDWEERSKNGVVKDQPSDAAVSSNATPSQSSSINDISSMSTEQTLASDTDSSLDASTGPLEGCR
Chain of RAC-alpha serine/threonine-protein kinase (P31749 whole entry): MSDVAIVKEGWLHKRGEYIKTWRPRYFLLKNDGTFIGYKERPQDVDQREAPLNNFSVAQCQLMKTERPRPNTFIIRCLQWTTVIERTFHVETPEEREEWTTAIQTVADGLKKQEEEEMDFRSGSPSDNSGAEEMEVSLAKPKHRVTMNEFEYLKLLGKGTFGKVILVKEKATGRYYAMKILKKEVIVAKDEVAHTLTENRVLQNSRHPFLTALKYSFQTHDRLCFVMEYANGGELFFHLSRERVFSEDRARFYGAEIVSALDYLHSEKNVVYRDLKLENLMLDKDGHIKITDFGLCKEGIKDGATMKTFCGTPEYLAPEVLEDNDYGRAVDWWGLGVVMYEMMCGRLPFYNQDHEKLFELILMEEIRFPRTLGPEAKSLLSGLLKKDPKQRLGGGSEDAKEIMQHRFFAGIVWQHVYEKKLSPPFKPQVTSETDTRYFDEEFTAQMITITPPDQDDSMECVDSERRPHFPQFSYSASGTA
Chain of Insulin-like growth factor 1 receptor (P08069 31-736 limits assumed): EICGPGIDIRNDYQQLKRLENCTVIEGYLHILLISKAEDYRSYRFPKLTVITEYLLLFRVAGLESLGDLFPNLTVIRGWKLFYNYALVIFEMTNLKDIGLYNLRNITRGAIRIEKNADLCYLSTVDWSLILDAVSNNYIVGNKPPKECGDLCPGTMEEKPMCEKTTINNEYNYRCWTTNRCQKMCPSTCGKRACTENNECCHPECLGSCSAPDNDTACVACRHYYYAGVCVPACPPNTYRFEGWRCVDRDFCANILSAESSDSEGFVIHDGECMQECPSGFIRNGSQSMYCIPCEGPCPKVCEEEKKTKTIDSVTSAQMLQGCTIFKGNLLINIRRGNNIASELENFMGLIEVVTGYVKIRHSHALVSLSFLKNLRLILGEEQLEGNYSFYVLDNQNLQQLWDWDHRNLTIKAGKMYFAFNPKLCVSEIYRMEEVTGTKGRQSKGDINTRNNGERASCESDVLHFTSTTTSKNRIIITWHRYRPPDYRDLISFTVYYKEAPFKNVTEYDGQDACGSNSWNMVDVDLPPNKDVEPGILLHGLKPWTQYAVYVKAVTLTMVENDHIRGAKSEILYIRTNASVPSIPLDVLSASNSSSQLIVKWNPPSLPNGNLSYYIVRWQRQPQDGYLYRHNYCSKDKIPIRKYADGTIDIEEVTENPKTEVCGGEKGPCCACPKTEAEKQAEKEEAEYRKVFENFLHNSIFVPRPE
Chain of Insulin-like growth factor 1 receptor (P08069 741-1367 limits assumed): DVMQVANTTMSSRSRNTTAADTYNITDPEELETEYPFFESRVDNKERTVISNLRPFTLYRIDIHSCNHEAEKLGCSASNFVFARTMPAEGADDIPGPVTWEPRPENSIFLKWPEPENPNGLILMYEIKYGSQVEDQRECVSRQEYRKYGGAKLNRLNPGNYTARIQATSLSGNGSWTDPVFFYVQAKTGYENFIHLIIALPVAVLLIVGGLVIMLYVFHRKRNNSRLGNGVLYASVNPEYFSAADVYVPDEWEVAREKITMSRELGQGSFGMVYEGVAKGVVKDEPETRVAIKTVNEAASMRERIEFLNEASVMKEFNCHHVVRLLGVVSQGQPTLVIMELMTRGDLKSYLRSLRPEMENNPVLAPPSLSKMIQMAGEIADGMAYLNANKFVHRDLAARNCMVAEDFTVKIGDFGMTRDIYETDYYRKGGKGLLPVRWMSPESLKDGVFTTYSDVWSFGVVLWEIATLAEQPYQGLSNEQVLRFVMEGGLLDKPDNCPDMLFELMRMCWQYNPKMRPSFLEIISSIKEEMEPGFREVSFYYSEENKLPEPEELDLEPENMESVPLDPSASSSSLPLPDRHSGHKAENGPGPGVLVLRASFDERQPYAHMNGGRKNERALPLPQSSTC
Chain of Ribosomal protein S6 kinase beta-1 (P23443 whole entry): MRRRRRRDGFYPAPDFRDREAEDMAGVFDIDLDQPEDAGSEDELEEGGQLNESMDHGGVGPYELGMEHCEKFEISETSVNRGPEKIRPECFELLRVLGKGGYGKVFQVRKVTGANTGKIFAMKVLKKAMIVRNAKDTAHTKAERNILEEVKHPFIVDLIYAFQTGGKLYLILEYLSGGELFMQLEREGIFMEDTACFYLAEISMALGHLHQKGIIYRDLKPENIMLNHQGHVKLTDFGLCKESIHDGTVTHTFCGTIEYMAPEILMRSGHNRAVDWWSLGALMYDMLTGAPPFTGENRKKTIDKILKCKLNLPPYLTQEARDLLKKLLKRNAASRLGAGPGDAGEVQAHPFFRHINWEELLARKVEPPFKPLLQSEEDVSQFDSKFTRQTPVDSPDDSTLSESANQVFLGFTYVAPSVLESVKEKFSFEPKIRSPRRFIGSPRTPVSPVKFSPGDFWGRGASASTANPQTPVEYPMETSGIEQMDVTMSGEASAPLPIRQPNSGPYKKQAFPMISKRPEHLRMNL

Row | SMILES | IC50 [1] | IC50 (Aurora kinase B) | IC50 [2] | IC50 [3] | IC50 [4] | IC50 [5] | IC50 [6] | IC50 [7] | IC50 [8] | IC50 [9]
1 | CNc1nccc(-c2cccnc2Oc2ccc(Nc3nnc(-c4ccc(F)cc4)c4ccccc34)cc2)n1 | 41 nM | 15 nM | > 25000 nM | > 25000 nM | > 25000 nM | > 25000 nM | > 25000 nM | > 25000 nM | > 25000 nM | > 25000 nM
2 | CNc1nccc(-c2cccnc2Oc2ccc(NC(=O)c3cccc(C(F)(F)F)c3)cc2C)n1 | 586 nM | 66 nM | > 8000 nM | > 8000 nM | > 8000 nM | > 8000 nM | > 8000 nM | > 8000 nM | > 8000 nM | > 8000 nM
3 | CNc1nccc(-c2cccnc2Oc2ccc(NC(=O)c3ccccc3Nc3ccccc3)cc2)n1 | 16 nM | 9 nM | > 1000 nM | > 1000 nM | > 1000 nM | > 1000 nM | > 1000 nM | > 1000 nM | > 1000 nM | > 1000 nM
